Assay results taken from ChEMBL document CHEMBL3085686, “New 7-methylguanine derivatives targeting the influenza polymerase PB2 cap-binding domain” (J Med Chem, 2013).

Columns and labels:
[1] = Inhibition of influenza A virus biotinylated GST-His-tagged H3N2 RNA polymerase PB2 cap-binding domain interaction with EDA-m7GpppA by AlphaScreen assay
[2] = Inhibition of influenza A virus His-tagged H3N2 RNA polymerase PB2 cap-binding domain interaction with EDA-m7GpppA by AlphaScreen assay
Method in brief: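 His-tagged H3N2 PB2 cap-binding domain binding a biotinylated cap analogue (Biotin-EDA-m7GpppA), read by AlphaScreen with Ni(II)-chelate beads at 7.5 µg/ml each. Compound was 11-point 1:1 serially diluted from 200 µM. Incubation at room temperature in subdued light. IC50 reported.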

[3] = tested on: Influenza A virus; experiment: Antiviral activity against Influenza A virus (A/Aichi/2/68(H3N2)) VR-547 infected in MDCK cells assessed as reduction in virus-induced cytopathic effect at 50 uM after 48 hrs by CellTiter-Glo assay; format: functional, Influenza A virus (A/Aichi/2/1968(H3N2)); parameters: scale not given: the % may be the effect or the level left
[4] = tested on: Influenza A virus; experiment: Binding affinity to influenza A virus H5N1 RNA polymerase PB2 cap-binding domain at 10 uM by biacore-based SPR analysis
Method in brief: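 Purified H5N1 PB2 cap-binding domain amine-coupled to a CM7 chip at 30 µg/ml in 10 mM phosphate pH 6.5 with 5 mM m7GTP, giving about 7000 RU. Compound injected at 10 µM final (0.5% DMSO) in Tris/EDTA/NaCl/P20/1 mM DTT running buffer at 10 µL/min. Sensorgrams were double-referenced and DMSO-corrected.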

[5] = Inhibition of influenza A virus RNA polymerase PB2 domain-mediated cap binding
[6] = Binding affinity to influenza A virus H5N1 RNA polymerase PB2 cap-binding domain by biacore-based SPR analysis
Method in brief: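 H5N1 PB2-CBD was immobilised by amine coupling (30 µg/ml, with 5 mM m7GTP, pH 6.5; about 7000 RU). Analyte was run over 200 µM to 1 nM in Tris/EDTA/NaCl/P20/DTT buffer with 0.5% DMSO. Data were double-referenced and DMSO-corrected. KD came from a linear curve fit.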

Compound | IC50 [1] [µM] | IC50 [2] [µM] | Activity [3] [%] | RU [4] | IC50 [5] [µM] | Kd [6] [µM]
C[n+]1cn(CCCCC(=O)O)c2nc(N)nc([O-])c21 | ≥ 200 | ≥ 200 |  |  |  | 
C[n+]1cn(CC(=O)c2ccccc2)c2nc(N)nc([O-])c21 | ≥ 200 | 13.7 | -2.3 |  |  | 
C[n+]1cn(CC(=O)O)c2nc(NCCCCC(=O)O)nc([O-])c21 | ≥ 200 | 95 |  |  |  | 
C[n+]1cn(CC(=O)O)c2nc(NCC(=O)O)nc([O-])c21 | ≥ 200 | 44 |  |  |  | 
C=CC[n+]1cn(CC(=O)c2ccc(O)c(C(N)=O)c2)c2nc(N)nc([O-])c21 | ≥ 200 | 60 | 0 |  |  | 
C[n+]1cn(CCCC(=O)O)c2nc(N)nc([O-])c21 | ≥ 200 | ≥ 200 |  |  |  | 
C[n+]1cn(CC(=O)N[C@H](Cc2ccccc2)C(=O)O)c2nc(NCCCCC(=O)O)nc([O-])c21 | ≥ 200 | 53 |  |  |  | 
C[n+]1cn(CCCCCC(=O)O)c2nc(N)nc([O-])c21 | ≥ 200 | ≥ 200 |  |  |  | 
Nc1nc2c(ncn2CC(=O)c2ccc(O)c(C(=O)O)c2)c(=O)[nH]1 | 4.8 | 5.6 | 1.1 | 22.6 |  | 
NC(=O)c1cc(C(=O)Cn2cnc3c(=O)[nH]c(N)nc32)ccc1O | 141 | 49 | -0.5 | 20.4 |  | 
C[n+]1cn(CCC(=O)O)c2nc(N)nc([O-])c21 | ≥ 200 | ≥ 200 |  |  |  | 
C[n+]1cn(CC(=O)N[C@@H](CC(=O)O)C(=O)O)c2nc(N)nc([O-])c21 | 124 | 33 |  |  |  | 
C[n+]1cn(CC(=O)N[C@@H](Cc2ccccc2)C(=O)O)c2nc(N)nc([O-])c21 | ≥ 200 | 88 |  |  |  | 
CC(=O)Nc1nc([O-])c2c(n1)n(CC(=O)c1ccc(O)c(C(N)=O)c1)c[n+]2C | ≥ 200 | 129 |  |  |  | 
CC(C(=O)c1ccccc1)n1c[n+](C)c2c([O-])nc(N)nc21 (stereo not given) | ≥ 200 | 65 |  |  |  | 
Nc1nc2c(c(=O)[nH]1)[n+](Cc1ccccc1)cn2CCCCO | ≥ 200 | ≥ 200 |  |  | 45 | 
C[n+]1cn(CC(=O)c2ccc3ccccc3c2)c2nc(N)nc([O-])c21 | ≥ 200 | 7.6 | -3.2 |  |  | 
C[n+]1cn(CC(=O)N[C@@H](CCC(=O)O)C(=O)O)c2nc(N)nc([O-])c21 | ≥ 200 | 45 | -1.8 | 13.8 |  | 
C[n+]1cn(CC(=O)c2ccc(O)c(C(=O)O)c2)c2nc(N)nc([O-])c21 | 2.2 | 0.6 |  |  |  | 

Compound | IC50 [1] [µM] | IC50 [2] [µM] | Activity [3] [%] | RU [4] | IC50 [5] [µM] | Kd [6] [µM]
CC(=O)Nc1nc([O-])c2c(n1)n(CC(=O)O)c[n+]2C | ≥ 200 | ≥ 200 |  |  |  | 
C[n+]1cn(CC(=O)N[C@@H](Cc2ccc(O)cc2)C(=O)O)c2nc(N)nc([O-])c21 | ≥ 200 | 80 |  |  |  | 
C[n+]1cn(CC(=O)c2ccc3c(c2)NC(=O)CO3)c2nc(N)nc([O-])c21 | ≥ 200 | 23 |  |  |  | 
C[n+]1cn(-c2ccc(C(=O)O)cc2)c2nc(N)nc([O-])c21 | ≥ 200 | 181 |  |  |  | 
C[n+]1cn(CC(=O)N[C@H](CC(=O)O)C(=O)O)c2nc(N)nc([O-])c21 | ≥ 200 | 91 |  |  |  | 
COc1ccc(-n2c[n+](C)c3c([O-])nc(N)nc32)cc1OC | ≥ 200 | 50 |  |  |  | 
C[n+]1cn(CC(=O)NCC(=O)O)c2nc(N)nc([O-])c21 | ≥ 200 | ≥ 200 |  |  |  | 
C[n+]1cn(-c2ccccc2)c2nc(N)nc([O-])c21 | ≥ 200 | 140 |  |  |  | 
CC[n+]1cn(CC(=O)c2ccc(O)c(C(N)=O)c2)c2nc(N)nc([O-])c21 | ≥ 200 | 3.6 | 0.3 |  |  | 
C[n+]1cn(CC(=O)Nc2cc(C(=O)O)cc(C(=O)O)c2)c2nc(N)nc([O-])c21 | ≥ 200 | ≥ 200 |  |  |  | 
C[n+]1cn(CC(=O)N[C@H](Cc2ccccc2)C(=O)O)c2nc(N)nc([O-])c21 | ≥ 200 | 65 |  |  |  | 
C[n+]1cn(CC(=O)c2ccc(O)c(C(N)=O)c2)c2nc(N)nc([O-])c21 | ≥ 200 | 7.5 | -0.2 | 85.8 |  | 13
C[n+]1cn(-c2cccc(C(=O)O)c2)c2nc(N)nc([O-])c21 | ≥ 200 | 44 |  |  |  | 
C[n+]1cn(CCCCC(=O)O)c2nc(NCCCCC(=O)O)nc([O-])c21 | ≥ 200 | 5.3 | -3.3 | 17.5 |  | 
C[n+]1cn(CC(=O)O)c2nc(N)nc([O-])c21 | ≥ 200 | ≥ 200 |  |  |  | 
C[n+]1cn(C(C(=O)c2ccccc2)c2ccccc2)c2nc(N)nc([O-])c21 (stereo not given) | ≥ 200 | 42 |  |  |  | 
C[n+]1cn(CCCC(=O)O)c2nc(NCCCC(=O)O)nc([O-])c21 | ≥ 200 | 141 |  |  |  | 
NC(=O)c1cc(C(=O)Cn2c[n+](Cc3ccccc3)c3c([O-])nc(N)nc32)ccc1O | ≥ 200 | 195 |  |  |  | 
